Test results published in ChEMBL document CHEMBL4390662, “Design, synthesis and biological evaluation of novel α-acyloxy carboxamides via Passerini reaction as caspase 3/7 activators” (Eur J Med Chem, 2019).
Values after ≈ are worked out from the molar mass of the structure shown. Active and inactive are the calls of the source. The rule behind the calls is not given here.

Key:
WI-38 = assay: Cytotoxicity against human WI38 cells assessed as cell growth inhibition incubated for 72 hrs by MTT assay; format: cell-based; conditions: for IC50: Homo sapiens, WI-38, 72 h; for EC100: human, wi-38, 72 h
How it was run: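 Wi-38 fibroblasts grown in DMEM with 10% FBS and seeded at 5×10^3 per well. Attachment 24 h, then serial concentrations for 72 h at 37°C, 5% CO2. MTT stock (5 mg/mL) added for 3 h at 37°C, DMSO solubilization, absorbance at 570 nm. IC50 estimated.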

MCF7 [1] = assay: Cytotoxicity against human MCF7 cells assessed as cell growth inhibition incubated for 72 hrs by MTT assay; format: functional, cell-based; conditions: MCF7, 72 h
How it was run: (§1)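 Cells grown in RPMI-1640 with 10% FBS and seeded at 5×10^3 per well. After 24 h, serial concentrations given for 72 h at 37°C, 5% CO2. Then 5 mg/mL MTT stock added for 3 h, formazan dissolved in DMSO, A570 read. IC50 calculated from the curves.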

NFS-60 [2] = assay: Cytotoxicity against mouse NFS60 cells assessed as cell growth inhibition incubated for 72 hrs by MTT assay; format: functional, cell-based; conditions: NFS-60, 72 h; how it was run: as §1
HepG2 [3] = assay: Cytotoxicity against human HepG2 cells assessed as cell growth inhibition incubated for 72 hrs by MTT assay; format: functional, cell-based; conditions: HepG2, 72 h; how it was run: as §1
MCF7 [4] = assay: Potency index, ratio of doxorubicin IC50 to test compound IC50 against human MCF7 cells; format: functional
[5] = Selectivity index, ratio of IC50 for human WI38 cells to IC50 for human MCF7 cells; format: toxicity; conditions: WI38 cells versus MCF7 cells, read-out: Ratio IC50
How it was run: (§2)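 SI calculated as IC50 on normal Wi-38 fibroblasts divided by IC50 on the cancer cell line. Both came from 72 h MTT assays.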

[6] = Selectivity index, ratio of IC50 for human WI38 cells to IC50 for mouse NFS60 cells; how it was run: as §2
[7] = Selectivity index, ratio of IC50 for human WI38 cells to IC50 for human HepG2 cells; format: toxicity; conditions: WI38 cells versus HepG2 cells, read-out: Ratio IC50; how it was run: as §2
Staphylococcus aureus [8] = assay: Antimicrobial activity against Staphylococcus aureus ATCC 25923 incubated for 24 hrs by microdilution assay; format: functional
How it was run: (§3)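 Two-fold serial dilutions of test solutions made in Mueller Hinton broth and inoculated. Incubated at 37°C for 24 h. MIC taken as the lowest concentration with no growth. Ciprofloxacin is the antibacterial reference, fluconazole the antifungal one, and DMSO the blank.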

Escherichia coli [9] = assay: Antimicrobial activity against Escherichia coli ATCC 25922 incubated for 24 hrs by microdilution assay; format: functional; conditions: ATCC 25922, 24 h; how it was run: as §3
Candida albicans [10] = assay: Antimicrobial activity against Candida albicans ATCC 90028 incubated for 24 hrs by microdilution assay; format: functional; how it was run: as §3
Staphylococcus aureus [11] = assay: Antimicrobial activity against Staphylococcus aureus ATCC 25923 incubated for 24 hrs by agar well diffusion assay; format: functional
How it was run: (§4)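 Nutrient agar spread with 100 µL inoculum: bacteria at 1×10^8 CFU/mL, fungi at 1×10^6 CFU/mL. 10 mm wells loaded with 100 µL of compound in DMSO (final 1 mg/mL). Bacteria incubated 24 h at 37 °C, fungi 48 h at 28 °C. Inhibition zones measured in mm. Ciprofloxacin and fluconazole standards at 1 mg/mL, DMSO negative control.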

Enterococcus faecalis = assay: Antimicrobial activity against Enterococcus faecalis ATCC 29212 incubated for 24 hrs by agar well diffusion assay; format: functional; how it was run: as §4
Pseudomonas aeruginosa = assay: Antimicrobial activity against Pseudomonas aeruginosa ATCC 27853 incubated for 24 hrs by agar well diffusion assay; format: functional; how it was run: as §4
Escherichia coli [12] = assay: Antimicrobial activity against Escherichia coli ATCC 25922 incubated for 24 hrs by agar well diffusion assay; format: functional; how it was run: as §4
Candida albicans [13] = assay: Antimicrobial activity against Candida albicans ATCC 90028 incubated for 48 hrs by agar well diffusion assay; format: functional; how it was run: as §4
MCF7 [14] = assay: Induction of apoptosis in human MCF7 cells assessed as late apoptotic cells at IC50 incubated for 72 hrs by annexin V/propidium iodide staining based flow cytometry (reference value: 0.01 +/- 0.001%); format: functional
MCF7 [15] = assay: Induction of apoptosis in human MCF7 cells assessed as early apoptotic cells at IC50 incubated for 72 hrs by annexin V/propidium iodide staining based flow cytometry (reference value: 0.47 +/- 0.01%); format: functional
MCF7 [16] = assay: Induction of apoptosis in human MCF7 cells assessed as total apoptotic cells at IC50 incubated for 72 hrs by annexin V/propidium iodide staining based flow cytometry (reference value: 0.48 +/- 0.01%); format: functional
NFS-60 [17] = assay: Induction of apoptosis in mouse NFS60 cells assessed as early apoptotic cells at IC50 incubated for 72 hrs by annexin V/propidium iodide staining based flow cytometry (reference value: 0.02 +/- 0.01%); format: functional
NFS-60 [18] = assay: Induction of apoptosis in mouse NFS60 cells assessed as total apoptotic cells at IC50 incubated for 72 hrs by annexin V/propidium iodide staining based flow cytometry (reference value: 0.495 +/- 0.01%); format: functional
HepG2 [19] = assay: Induction of apoptosis in human HepG2 cells assessed as early apoptotic cells at IC50 incubated for 72 hrs by annexin V/propidium iodide staining based flow cytometry (reference value: 0.78 +/- 0.09%); format: functional
HepG2 [20] = assay: Induction of apoptosis in human HepG2 cells assessed as late apoptotic cells at IC50 incubated for 72 hrs by annexin V/propidium iodide staining based flow cytometry (reference value: 0.1 +/- 0.001%); format: functional
HepG2 [21] = assay: Induction of apoptosis in human HepG2 cells assessed as total apoptotic cells at IC50 incubated for 72 hrs by annexin V/propidium iodide staining based flow cytometry (reference value: 0.169 +/- 0.02%); format: functional
MCF7 [22] = assay: Induction of apoptosis in human MCF7 cells assessed as caspase 3/7 activity using DEVD aminoluciferin as substrate at IC50 after 24 hrs […] relative to control; format: functional
How it was run: (§5)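 Caspase 3/7 activation measured with Caspase-Glo 3/7 kit using a luminogenic caspase-cleavable substrate. […] Reported as percent activation, mean ± SEM.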

NFS-60 [23] = assay: Induction of apoptosis in mouse NFS60 cells assessed as caspase 3/7 activity using DEVD aminoluciferin as substrate at IC50 after 24 hrs […] relative to control; format: functional; how it was run: as §5
HepG2 [24] = assay: Induction of apoptosis in human HepG2 cells assessed as caspase 3/7 activity using DEVD aminoluciferin as substrate at IC50 after 24 hrs by fluorescence assay relative to control; format: functional; how it was run: as §5
MCF7 [25] = assay: Induction of apoptosis in human MCF7 cells assessed as viable cells level at IC50 incubated for 72 hrs by annexin V/propidium iodide staining based flow cytometry (reference value: 99.5%); format: functional
MCF7 [26] = assay: Induction of apoptosis in human MCF7 cells assessed as early apoptotic cells level at IC50 incubated for 72 hrs by annexin V/propidium iodide staining based flow cytometry (reference value: 0.01%); format: functional
MCF7 [27] = assay: Induction of apoptosis in human MCF7 cells assessed as late apoptotic cells level at IC50 incubated for 72 hrs by annexin V/propidium iodide staining based flow cytometry (reference value: 0.01%); format: functional
MCF7 [28] = assay: Induction of apoptosis in human MCF7 cells assessed as necrotic cells level at IC50 incubated for 72 hrs by annexin V/propidium iodide staining based flow cytometry (reference value: 0.48%); format: functional
NFS-60 [29] = assay: Induction of apoptosis in mouse NFS60 cells assessed as viable cells level at IC50 incubated for 72 hrs by annexin V/propidium iodide staining based flow cytometry (reference value: 99.52%); format: functional
NFS-60 [30] = assay: Induction of apoptosis in mouse NFS60 cells assessed as early apoptotic cells level at IC50 incubated for 72 hrs by annexin V/propidium iodide staining based flow cytometry (reference value: 0.46%); format: functional
NFS-60 [31] = assay: Induction of apoptosis in mouse NFS60 cells assessed as late apoptotic cells level at IC50 incubated for 72 hrs by annexin V/propidium iodide staining based flow cytometry (reference value: 0.01%); format: functional
NFS-60 [32] = assay: Induction of apoptosis in mouse NFS60 cells assessed as necrotic cells level at IC50 incubated for 72 hrs by annexin V/propidium iodide staining based flow cytometry (reference value: 0.01%); format: functional
HepG2 [33] = assay: Induction of apoptosis in human HepG2 cells assessed as viable cells level at IC50 incubated for 72 hrs by annexin V/propidium iodide staining based flow cytometry (reference value: 98.97%); format: functional
HepG2 [34] = assay: Induction of apoptosis in human HepG2 cells assessed as early apoptotic cells level at IC50 incubated for 72 hrs by annexin V/propidium iodide staining based flow cytometry (reference value: 0.05%); format: functional
HepG2 [35] = assay: Induction of apoptosis in human HepG2 cells assessed as late apoptotic cells level at IC50 incubated for 72 hrs by annexin V/propidium iodide staining based flow cytometry (reference value: 0.1%); format: functional
HepG2 [36] = assay: Induction of apoptosis in human HepG2 cells assessed as necrotic cells level at IC50 incubated for 72 hrs by annexin V/propidium iodide staining based flow cytometry (reference value: 0.87%); format: functional
NFS-60 [37] = assay: Induction of apoptosis in mouse NFS60 cells assessed as late apoptotic cells at IC50 incubated for 72 hrs by annexin V/propidium iodide staining based flow cytometry (reference value: 0.015 +/- 0.01%)

SMILES: O=C1OC2(CCCCC2)C(=O)N1c1ccc([N+](=O)[O-])cc1
- IC50 (WI-38): 35 nM
- EC100 (WI-38): 0.006 µM
- IC50 (MCF7 [1]): 6.5 nM
- IC50 (NFS-60 [2]): 8.98 nM
- IC50 (HepG2 [3]): 9.4 nM
- Ratio IC50 (MCF7 [4]): 2 - 4
- selectivity ratio [5]: 5.38
- Ratio IC50 [6]: 3.897
- selectivity ratio [7]: 3.72
- MIC (Staphylococcus aureus [8]): inactive
- MIC (Escherichia coli [9]): 3.53 mM (≈ 1020 µg/mL)
- MIC (Candida albicans [10]): inactive
- diameter of the inhibition zone (DIZ) (Staphylococcus aureus [11]): inactive
- diameter of the inhibition zone (DIZ) (Enterococcus faecalis): inactive
- diameter of the inhibition zone (DIZ) (Pseudomonas aeruginosa): 15 mm
- diameter of the inhibition zone (DIZ) (Escherichia coli [12]): 15 mm
- diameter of the inhibition zone (DIZ) (Candida albicans [13]): inactive

SMILES: COc1cccc2c1C(=O)c1c(O)c3c(c(O)c1C2=O)C[C@@](O)(C(=O)CO)C[C@@H]3O[C@H]1C[C@H](N)[C@H](O)[C@H](C)O1 [DOXORUBICIN]
- IC50 (WI-38): 26.6 nM
- EC100 (WI-38): 0.0121 µM
- IC50 (NFS-60 [2]): 13 nM
- IC50 (HepG2 [3]): 10 nM
- Activity (MCF7 [14]): 20.445%
- Activity (MCF7 [15]): 13.53%
- Activity (MCF7 [16]): 33.974%
- Activity (NFS-60 [17]): 11.379%
- Activity (NFS-60 [18]): 34.595%
- Activity (HepG2 [19]): 10.59%
- Activity (HepG2 [20]): 25.49%
- Activity (HepG2 [21]): 36.08%
- Activity (MCF7 [22]): 42.94%
- Activity (NFS-60 [23]): 45.39%
- Activity (HepG2 [24]): 48.09%
- Activity (MCF7 [25]): 60.42%
- Activity (MCF7 [26]): 5.92%
- Activity (MCF7 [27]): 18.78%
- Activity (MCF7 [28]): 14.88%
- Activity (NFS-60 [29]): 58.34%
- Activity (NFS-60 [30]): 7.27%
- Activity (NFS-60 [31]): 21.62%
- Activity (NFS-60 [32]): 12.76%
- Activity (HepG2 [33]): 53.61%
- Activity (HepG2 [34]): 10.54%
- Activity (HepG2 [35]): 23.91%
- Activity (HepG2 [36]): 11.94%
- Activity (NFS-60 [37]): 23.215%
